Source: PMC3971662 (The Journal of General Physiology, 2014)
“And” between values parts separate entries of the source, which are not always exact repeats. Identical values can stand only once.

Key:
Assay type in all cases: cell-based
[1] = target: LE1/WT3 hERG1 channels (L646E) (Homo sapiens, UniProt Q12809, L646E); test: Two-electrode voltage clamp, concatenated tetramer LE1/WT3 in Xenopus oocytes
How it was run: (§1)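 Concatenated L646E/WT tetramers: 50 ng cRNA per oocyte, recorded 4–8 d later by two-electrode voltage clamp in pH 7.6 HEPES bath. Activation used 4-s steps, −70 to 50 mV, with Itail at −70 mV Boltzmann-fitted for V0.5act and z. Inactivation used 1 s at 40 mV, then 5 s at 30 to −140 mV; Itail/(Vret−Erev) was Boltzmann-fitted. Fold increase in Itail-max over 1–30 µM was fitted with a logistic equation (EC50, nH).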

[2] = target: LE2/WT2 hERG1 channels (L646E) (Homo sapiens, UniProt Q12809, L646E); test: Two-electrode voltage clamp, concatenated tetramer LE2/WT2 in Xenopus oocytes; settings: 10 µM PD, mean ± SEM
How it was run: as §1

[3] = target: LE1/WT1/LE2 hERG1 channels (L646E) (Homo sapiens, UniProt Q12809, L646E); settings: 10 µM PD, mean ± SEM
How it was run: as §1

WT4 hERG1 channels = WT4 hERG1 channels (Homo sapiens, UniProt Q12809); settings: 10 µM PD, WT4
How it was run: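 WT4 tetramers (50 ng cRNA, 4–8 d) were studied by two-electrode voltage clamp in pH 7.6 bath, 2 mM KCl. Tests used 4-s steps, −70 to 50 mV, with tails at −70 mV and Boltzmann fits (V0.5act). Inactivation: 40 mV prepulse, then 5 s at 30 to −140 mV. Concentration-response of Itest at 20 mV or of Itail-max was fitted logistically (EC50, nH). Some Itail-Vret runs used 20 mM KCl bath.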

[4] = target: WT3/LE1 hERG1 channels (L646E) (Homo sapiens, UniProt Q12809, L646E); test: Two-electrode voltage clamp, concatenated tetramer WT3/LE1 in Xenopus oocytes
How it was run: as §1

[5] = target: LE4 hERG1 channels (L646E) (Homo sapiens, UniProt Q12809, L646E); test: Two-electrode voltage clamp, concatenated tetramer LE4 in Xenopus oocytes; settings: 10 µM PD, mean ± SEM
How it was run: as §1

[6] = target: LE1/WT1/LE1/WT1 hERG1 channels (L646E) (Homo sapiens, UniProt Q12809, L646E); settings: 10 µM PD, mean ± SEM
How it was run: as §1

WT hERG1 channels = WT hERG1 channels (Homo sapiens, UniProt Q12809); settings: 10 µM PD, WT hERG1
How it was run: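 Oocytes were injected with 10 ng cRNA for single WT subunits and recorded 1–3 d later by two-electrode voltage clamp. Bath (mM): 98 NaCl, 2 KCl, 1 CaCl2, 1 MgCl2, 5 HEPES, pH 7.6. Test compound was diluted from a 20 mM DMSO stock just before use. Itest was taken at the end of 4-s steps (−70 to 50 mV); tails at −70 mV were Boltzmann-fitted for V0.5act and z. Mean ± SEM, n = oocytes.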

In the case of `O=C(O)c1ccccc1Nc1ccc(CCc2ccc(Cl)c(Cl)c2)cc1` [PD, 2-(4-[2-(3,4-dichloro-phenyl)-ethyl]-phenylamino)-benzoic acid], the EC50 [1] is reported as 4.6 µM, the “V0.5act (half-point of channel activation)” value (“V0.5act” below) ([1]; 10 µM PD, LE1/WT3, mean ± SEM) is reported as −30.1 ± 1.6 mV and the “V0.5inact (V0.5 for C-type inactivation)” value ([1]; 10 µM PD, LE1/WT3, mean ± SEM) is reported as −44.6 ± 2.7 mV. The “z (equivalent charge) for activation” value ([1]; 10 µM PD, LE1/WT3, mean ± SEM) was 4.20 ± 0.07, the z for activation (Figure 6 legend) ([1]; 10 µM PD, LE1/WT3, mean ± SEM) was 4.2 ± 0.07 and the z for inactivation ([1]; 10 µM PD, LE1/WT3, mean ± SEM) was 1.24 ± 0.10. The “nH (Hill coefficient) for fold increase in Itail-max” value ([1]; PD, LE1/WT3) was 1.1, the “V0.5act” value [2] was −31.3 ± 1.0 mV and the “V0.5inact (V0.5 for C-type inactivation)” value [2] was −45.5 ± 2.8 mV. The “z (equivalent charge) for activation” value [2] was 3.94 ± 0.12, the z for inactivation [2] was 1.19 ± 0.08 and the “V0.5act” value [3] was −30.3 ± 1.4 mV. The “V0.5inact (V0.5 for C-type inactivation)” value [3] was −47.7 ± 4.0 mV, the “z (equivalent charge) for activation” value [3] was 3.55 ± 0.15 and the z for inactivation [3] was 1.31 ± 0.08. The “increase in Itest measured at the end of 4-s pulses” value (WT4 hERG1 channels) was “about twofold”, the “increase in Itail” value (WT4 hERG1 channels; Vret −140 mV after 1-s pulse to 40 mV) was 68% and the “V0.5act” value (WT4 hERG1 channels; mean ± SEM) was −26.7 ± 1.0 mV. The “V0.5inact (V0.5 for C-type inactivation)” value (WT4 hERG1 channels; mean ± SEM) was −39.4 ± 4.6 mV, the “z (equivalent charge) for activation” value (WT4 hERG1 channels; mean ± SEM) was 3.07 ± 0.30 and the z for inactivation (WT4 hERG1 channels; mean ± SEM) was 1.26 ± 0.17. For the same compound, the EC50 [4] was 4.8 µM, the “V0.5act” value ([4]; 10 µM PD, WT3/LE1, mean ± SEM) was −27.1 ± 1.3 mV and −27.1 ± 1.29 mV and the “V0.5inact (V0.5 for C-type inactivation)” value ([4]; 10 µM PD, WT3/LE1, mean ± SEM) was −33.5 ± 3.7 mV. The “z (equivalent charge) for activation” value ([4]; 10 µM PD, WT3/LE1, mean ± SEM) was 3.44 ± 0.16, the z for activation (Figure 6 legend) ([4]; 10 µM PD, WT3/LE1, mean ± SEM) was 3.44 ± 0.16 and the z for inactivation ([4]; 10 µM PD, WT3/LE1, mean ± SEM) was 1.44 ± 0.19. For the same compound, the “nH (Hill coefficient) for fold increase in Itail-max” value ([4]; PD, WT3/LE1) was 1.4, the “V0.5act” value [5] was −32.6 ± 1.2 mV and the “V0.5inact (V0.5 for C-type inactivation)” value [5] was −43.6 ± 2.2 mV. For the same compound, the “z (equivalent charge) for activation” value [5] was 3.55 ± 0.25, the z for inactivation [5] was 1.52 ± 0.05 and the “V0.5act” value [6] was −32.7 ± 0.8 mV. For the same compound, the “V0.5inact (V0.5 for C-type inactivation)” value [6] was −43.3 ± 3.4 mV, the “z (equivalent charge) for activation” value [6] was 3.45 ± 0.19 and the z for inactivation [6] was 1.22 ± 0.07. For the same compound, the “increase in Itest measured at the end of 4-s pulses” value (WT hERG1 channels) was “about twofold”, the “V0.5act” value (WT hERG1 channels; mean ± SEM) was −29.2 ± 14 mV and the “V0.5inact (V0.5 for C-type inactivation)” value (WT hERG1 channels; mean ± SEM) was −34.7 ± 4.2 mV. For the same compound, the “z (equivalent charge) for activation” value (WT hERG1 channels; mean ± SEM) was 3.07 ± 0.34 and the z for inactivation (WT hERG1 channels; mean ± SEM) was 1.19 ± 0.09.
